Experimental data taken from PMC7733813 (Proceedings of the National Academy of Sciences of the …, 2020).
pKd: −log10 of the molar value. Where a SMILES comes first, the peptide text is derived from it. Bridges are numbered along the chain shown (N, C = ends). Roman numbers before positions name the chains, in order. [ ]: non-standard residue; d: D form. PEG3 = NCCOCCOCCOCCC(=O)O; Dap = NC[C@H](N)C(=O)O

Tests used:
[1] = test system: ovariectomized mice; type: in vivo, mouse; details: OVX mice, 5 µmol/kg i.v. once weekly, 4 wk, vs vehicle
Method in brief: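 C57BL/6J ovariectomized mice, kept specific-pathogen-free, were given test compound i.v. once weekly for 4 wk. Sham-operated and vehicle groups served as controls. Bones were fixed in 70% ethanol and scanned by µCT, and 3D structural indices were computed. Undecalcified tibiae were embedded in glycol methacrylate and cut into 5 µm sections. Sections were stained with toluidine blue for osteoblast parameters and TRAP for osteoclast parameters. Data are mean ± SEM.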

[2] = test system: Col1a1, Alpl, Bglap expression in mouse primary osteoblasts; experiment: qPCR of genes implicated in osteoblastic bone formation in primary osteoblasts; type: cell-based; details: with or without Sema4D-Fc, vs vehicle control
[3] = test system: mouse primary osteoblasts (calvarial cells); experiment: Bone nodule formation in primary calvarial cells, alizarin red S staining; type: cell-based; details: 10 µg/mL mouse Sema4D-Fc; peptide 0.05, 0.5, 5 µM; 21 d
[4] = molecular target: T1, mouse PlxnB1 (Mus musculus, UniProt Q8CJH3); experiment: Surface plasmon resonance; type: binding
T1 sequence (Q8CJH3 20-479 limits assumed): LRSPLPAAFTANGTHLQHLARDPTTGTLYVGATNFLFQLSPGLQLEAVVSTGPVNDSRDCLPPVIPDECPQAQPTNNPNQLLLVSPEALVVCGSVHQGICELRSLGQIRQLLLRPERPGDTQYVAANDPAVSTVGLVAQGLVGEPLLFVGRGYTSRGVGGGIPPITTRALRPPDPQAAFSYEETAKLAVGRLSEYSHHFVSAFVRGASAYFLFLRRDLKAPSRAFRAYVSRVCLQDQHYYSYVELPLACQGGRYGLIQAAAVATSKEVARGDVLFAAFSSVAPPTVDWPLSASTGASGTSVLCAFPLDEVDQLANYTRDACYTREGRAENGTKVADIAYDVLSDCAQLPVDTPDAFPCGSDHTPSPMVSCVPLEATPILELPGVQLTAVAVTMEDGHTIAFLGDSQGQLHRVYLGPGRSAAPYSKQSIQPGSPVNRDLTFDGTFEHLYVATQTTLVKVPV

CC[C@H](C)[C@@H]1NC(=O)[C@H](Cc2ccc(O)cc2)NC(=O)[C@@H]2CCCN2C(=O)[C@H](CCCNC(=N)N)NC(=O)[C@@H](Cc2c[nH]c3ccccc23)NC(=O)CSC[C@@H](C(=O)NCC(=O)NCCOCCOCCOCCC(=O)NC[C@H](NC(=O)CCOCCOCCOCCNC(=O)CNC(=O)[C@@H]2CSCC(=O)N[C@H](Cc3c[nH]c4ccccc34)C(=O)N[C@@H](CCCNC(=N)N)C(=O)N3CCC[C@H]3C(=O)N[C@@H](Cc3ccc(O)cc3)C(=O)N[C@@H]([C@@H](C)CC)C(=O)N[C@@H](CCC(=O)O)C(=O)N[C@@H](CCCNC(=N)N)C(=O)N[C@@H](Cc3c[nH]c4ccccc34)C(=O)N[C@@H]([C@@H](C)O)C(=O)NCC(=O)N[C@@H](CCCNC(=N)N)C(=O)N[C@@H](CC(C)C)C(=O)N[C@@H]([C@@H](C)CC)C(=O)N[C@@H](C(C)C)C(=O)N2)C(N)=O)NC(=O)[C@H](C(C)C)NC(=O)[C@H]([C@@H](C)CC)NC(=O)[C@H](CC(C)C)NC(=O)[C@H](CCCNC(=N)N)NC(=O)CNC(=O)[C@H]([C@@H](C)O)NC(=O)[C@H](Cc2c[nH]c3ccccc23)NC(=O)[C@H](CCCNC(=N)N)NC(=O)[C@H](CCC(=O)O)NC1=O [PB1d6A9] (I: {CH2CO}-[dW]RPYIERWTGRLIVCG[PEG3][Dap]-NH2 / II: {CH2CO}-[dW]RPYIERWTGRLIVCG[PEG3]; amide I:18-II:C; thioether I:N-I:15, II:N-II:15)
bone loss, µCT of femurs [1]: clear suppression of bone loss | expression of Col1a1, Alpl and Bglap [2]: enhanced | bone nodule formation (alizarin red S) [3]: dose-dependent increases in bone formation | pKd [4]: 9.70 | decrease in dissociation rate of dimer over monomer, mouse PlxnB1 ([4]; PB1d6A9 vs PB1m6A9): 10 fold | improvement in KD of dimer over monomer, mouse PlxnB1 ([4]; PB1d6A9 vs PB1m6A9): ~220 fold | increase in association rate of dimer over monomer, mouse PlxnB1 ([4]; PB1d6A9 vs PB1m6A9): 22 fold
